Drawing on ChEMBL document CHEMBL1148521, “Synthesis, antitumor activity, and mechanism of action of benzo[a]pyrano[3,2-h]acridin-7-one analogues of acronycine” (J Med Chem, 2006), this text covers IC50 and Activity for 23 compounds.

SMILES strings stand for the structures. Activity calls are given as the source filed them. The calls are words filed in the database; no cut-off is given here.

The test system of experiment [1] is L1210. Briefly: Antiproliferative activity against mouse L1210 cell line by MTT assay. The class given is functional, cell-based. Put shortly: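 L1210 cells cultured in RPMI 1640 with 10% fetal calf serum, 2 mM glutamine, penicillin/streptomycin and 10 mM HEPES pH 7.4. Exposed to nine serial drug dilutions in triplicate for 48 h (four doubling times), then read by tetrazolium (MTT) assay. IC50 is the concentration cutting optical density by 50% versus untreated controls; mean of at least three independent experiments.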
(Tetrazolium dyes change colour on reduction, which living cells bring about.)

For experiment [2], the system named is KB 3-1. Kind of experiment: Antiproliferative activity against human KB-3-1 cell line by MTT assay. The class given is functional, cell-based. An outline of the steps: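 KB-3-1 cells grown in DMEM with 10% fetal calf serum, 2 mM glutamine, penicillin/streptomycin and 10 mM HEPES pH 7.4. Microculture tetrazolium assay: nine serial drug dilutions in triplicate for 96 h (four doubling times). IC50 is the concentration halving optical density relative to untreated controls; mean of at least three separate experiments.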

Experiment [3] concerns L1210. Briefly: Cell cycle arrest in L1210 cell line by accumulation at S phase after 21 hrs. The class given is functional, cell-based. Conditions: Mus musculus. Put shortly:
(§1)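 L1210 cells at 5 × 10⁵ cells/mL treated 21 h with various drug concentrations. Then ethanol-fixed (70%), washed, and stained 30 min at 20 °C in PBS with 100 µg/mL RNase and 50 µg/mL propidium iodide. Flow cytometry on 10 000 cells per sample. Highest percentage of S-phase cells reported with the concentration giving it.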

Experiment [4] concerns Nucleic Acid. Kind of experiment: Alkylation of DNA at 50 uM by gel shift assay. The class given is nucleic-acid assay. Put shortly:
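Radiolabeled 117-bp pBS DNA fragment (EcoRI/PvuII cut, 3′-end-labeled at EcoRI site with [³²P]dATP, gel-purified) incubated with drug at 50 µM in 1 mM Na cacodylate pH 7.0, dark, room temperature, 2 h or 24 h. Resolved on native polyacrylamide gel in TBE; bound versus free DNA scored as strong, weak or no alkylation.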
(In general: A gel shift assay detects complexes by their altered migration in electrophoresis.)

The test system of experiment [5] is L1210. Kind of experiment: Cell cycle arrest in L1210 cell line by accumulation at S phase at 10 uM after 21 hrs. In kind it is functional, Mus musculus. An outline of the steps: as §1
Experiment [6] has as its system L1210. Briefly: Cell cycle arrest in L1210 cell line by accumulation at S phase at 5 uM after 21 hrs. The class given is functional, Mus musculus. Put shortly: as §1
The test system of experiment [7] is L1210. Briefly: Cell cycle arrest in L1210 cell line by accumulation at S phase at 2.5 uM after 21 hrs. In kind it is functional, Mus musculus. Put shortly: as §1
In experiment [8] the test system is MC-38. Briefly: Antiproliferative activity against mouse C38 cell line implanted in B6D2F1 mouse at 4 mg/kg, iv. In kind it is functional.
In experiment [9] the test system is L1210. Briefly: Cell cycle arrest in L1210 cell line by accumulation at S phase at 0.25 uM after 21 hrs. In kind it is functional, Mus musculus. An outline of the steps:
as §1

In the case of `COc1cc2c(c3nc4ccc5ccccc5c4c(O)c13)C(=O)C(O)C(C)(C)O2` (centres undefined), the results for the IC50 in experiment [1] and in experiment [2] were 500 nM and 2000 nM, respectively. For the same compound, the outcome in experiment [3] and in experiment [4] was inactive.
Turning to `COc1cc2c(c3nc4ccc5ccccc5c4c(OC)c13)C=CC(C)(C)O2`, the IC50 was determined as 28000 nM in [1] and 33000 nM in [2].
For `COc1cc2c(c3c1c(=O)c1c4ccccc4ccc1n3C)C(=O)[C@@H](OC(C)=O)C(C)(C)O2`, the IC50 in experiment [1] was 2000 nM; in [2] it was 6300 nM. Besides, the outcome in experiment [4] was inactive.
Regarding `CCN(CC)C(=O)O[C@@H]1c2c(cc(OC)c3c(=O)c4c5ccccc5ccc4n(C)c23)OC(C)(C)[C@@H]1OC(=O)N(CC)CC` (racemic), the IC50 in experiment [1] was 900 nM; in experiment [2], 800 nM. In experiment [5], this compound had an Activity of 43%. The outcome in [4] was Active.
Take `COc1cc2c(c3nc4ccc5ccccc5c4c(OC)c13)[C@@H](OC(C)=O)[C@@H](OC(C)=O)C(C)(C)O2` (racemic): the 50% inhibitory concentration (IC50) in [1] worked out at 8000 nM; in experiment [2], 7200 nM. Besides, in [4], the outcome was inactive.
In the case of `CCC(=O)O[C@@H]1c2c(cc(OC)c3c(=O)c4c5ccccc5ccc4n(C)c23)OC(C)(C)[C@@H]1OC(=O)CC` (racemic), the IC50 in experiment [1] was 500 nM; in experiment [2], 100 nM. The Activity in experiment [6] came to 70%. Further, in [4], the outcome was Active.
Take `COc1cc2c(c3c1c(=O)c1c4ccccc4ccc1n3C)[C@@H](O)[C@@H](OC(=O)N(C)C)C(C)(C)O2` (racemic): the figures for the half-inhibitory concentration (IC50) in experiment [1] and in [2] were 500 nM and 100 nM, respectively. This compound also returned an Activity in experiment [5] of 73%. Besides, the result in [4] was Active.
With `COc1cc2c(c3c1c(=O)c1c4ccccc4ccc1n3C)[C@@H](O)[C@@H](OC(C)=O)C(C)(C)O2` (racemic), the half-inhibitory concentration (IC50) was determined as 700 nM in experiment [1] and 200 nM in experiment [2]. Also, the Activity in [6] is given as 76%. The outcome in experiment [4] was Active.
In the case of `COc1cc2c(c3nc4ccc5ccccc5c4c(OC)c13)[C@@H](O)[C@@H](O)C(C)(C)O2` (racemic), the concentration for half-maximal inhibition (IC50) in experiment [1] worked out at 1400 nM; in experiment [2] it was 6300 nM. Besides, in experiment [4], the result was inactive.
For `COc1cc2c(c3c1c(=O)c1c4ccccc4ccc1n3C)[C@@H](O)[C@@H](OC(=O)c1ccccc1)C(C)(C)O2` (racemic), the IC50 came out at 800 nM in experiment [1] and 300 nM in experiment [2]. Further, the Activity in [7] is 73%. The result in experiment [4] was Active.
For `COc1cc2c(c3c1c(=O)c1c4ccccc4ccc1n3C)[C@@H](OC(=O)CC(C)C)[C@@H](OC(=O)CC(C)C)C(C)(C)O2` (racemic), the IC50 in experiment [1] was determined as 700 nM; in experiment [2] it was 150 nM. The Activity in experiment [5] is given as 60%. Also, the result in [4] was Active.
For `C=CCCC(=O)O[C@@H]1c2c(cc(OC)c3c(=O)c4c5ccccc5ccc4n(C)c23)OC(C)(C)[C@@H]1OC(=O)CCC=C` (racemic) the same measures were 500 nM, 130 nM, 66% and “Active”.
Turning to `COc1cc2c(c3c1c(=O)c1c4ccccc4ccc1n3C)[C@@H](O)[C@@H](OC(=O)CC(C)C)C(C)(C)O2` (racemic), the IC50 in experiment [1] turned out to be 1000 nM; in [2] it was 200 nM. The compound also came in with an Activity in experiment [6] of 73%. Further, the result in experiment [4] was Active.
The like results for `CCC(=O)O[C@@H]1[C@H](O)c2c(cc(OC)c3c(=O)c4c5ccccc5ccc4n(C)c23)OC1(C)C` (racemic) were, in that order, 500 nM, 100 nM, 69% and “Active”.
Consider `COc1cc2c(c3c1c(=O)c1c4ccccc4ccc1n3C)[C@@H](O)[C@@H](O)C(C)(C)O2` (racemic), for which the figures for the IC50 in experiment [1] and in [2] were 49000 nM and 32000 nM, respectively. Besides, the outcome in experiment [4] was inactive.
On to `COc1cc2c(c3c1c(=O)c1c4ccccc4ccc1n3C)[C@@H](OC(C)=O)[C@@H](OC(C)=O)C(C)(C)O2` (racemic), for which the IC50 in [1] turned out to be 700 nM; in [2], 150 nM. For the same compound, the Activity in [6] is 68%; in experiment [8], greater than 80%. In addition, in experiment [4], the result was Active.
On to `COc1cc2c(c3c1c(=O)c1c4ccccc4ccc1n3C)[C@H]1OC(=O)O[C@H]1C(C)(C)O2` (racemic), for which the half-inhibitory concentration (IC50) in experiment [1] was 60 nM; in experiment [2], 15 nM. Moreover, the Activity in [9] turned out to be 64%. In addition, the outcome in experiment [4] was inactive.
For `C=CCCC(=O)O[C@@H]1[C@H](O)c2c(cc(OC)c3c(=O)c4c5ccccc5ccc4n(C)c23)OC1(C)C` (racemic), the values for the IC50 in experiment [1] and in [2] were 800 nM and 250 nM, respectively. Also, in experiment [6], the Activity stood at 70%. Also, the result in experiment [4] was inactive.
For `C=CCCC(=O)O[C@@H]1[C@H](OC(C)=O)c2c(cc(OC)c3c(=O)c4c5ccccc5ccc4n(C)c23)OC1(C)C` (racemic) the same measures were 700 nM, 100 nM, 78% and “Active”.
The like results for `COc1cc2c(c3c1c(=O)c1c4ccccc4ccc1n3C)[C@@H](OC(C)=O)[C@@H](OC(=O)CC(C)C)C(C)(C)O2` (racemic) were, in that order, 800 nM, 100 nM, 76% and “Active”.
As for `COc1cc2c(c3c1c(=O)c1cc4ccccc4cc1n3C)[C@@H](OC(C)=O)[C@@H](OC(C)=O)C(C)(C)O2` (racemic), the half-maximal inhibitory concentration (IC50) is 700 nM in [1] and 100 nM in experiment [2]. This compound had an Activity in experiment [6] of 73%. Besides, the outcome in experiment [4] was Active.
`COc1cc2c(c3c1c(=O)c1ccccc1n3C)C=CC(C)(C)O2` [ACRONINE]: the IC50 in experiment [1] turned out to be 23000 nM; in experiment [2] it was 3700 nM.
As to `COc1cc2c(c3c1c(=O)c1c4ccccc4ccc1n3C)C=CC(C)(C)O2` [BENZO[A]ACRONYCINE], the IC50 in experiment [1] was determined as 2500 nM; in experiment [2], 8600 nM. The result in [3] was inactive.

One may read the IC50 as the midpoint of a concentration-inhibition curve.
